Results taken from article PMC2882558 (Biopolymers, 2010).
Read-outs that look alike come from different tables or passages of the source. Each block holds one molecule with its values, some of them ahead of it. Square brackets hold non-standard residues; d marks the D form. Ends that are not written are not given here. Peptide text beside a SMILES is read from it. Nle = CCCC[C@H](N)C(=O)O

What was measured:
[1] = tested on: 20S proteasome activated with 0.005% SDS, ChT-L activity; assay: ChT-L peptidase activity of SDS-activated 20S proteasome; type: biochemical, human; conditions: 100% = DMSO solvent control
[2] = Solubility in NMR phosphate buffer; type: physicochemical; conditions: KH2PO4/Na2HPO4 buffer, pH 6.8 (NMR samples)
20S proteasome = assay: Peptidase activities of 20S proteasome; type: biochemical, human; conditions: single peptides; not shown
Summary of the method: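 Human erythrocyte 20S CP, latent or 0.005% SDS-activated, 3 nM final; 50 mM Tris/HCl pH 8.0, DMSO ≤3% final. Test peptide preincubated 10 min at room temperature, then substrate added at 50 or 100 μM final: Suc-LLVY-MCA (ChT-L), Boc-LRR-MCA (T-L), Z-LLE-βNA (PGPH). Emission 460 nm every 2 min, ≤60 min, 37°C; nmol product/mg CP/s; ≥3 repeats across proteasome batches.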

[3] = tested on: 20S proteasome (CP) with PA28αβ activator; type: biochemical, human
Summary of the method: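 Human erythrocyte 20S CP (3 nM final) in 50 mM Tris/HCl pH 8.0 was pretreated with DMSO (≤3% final) or peptide, then mixed with purified human PA28αβ at set molar ratios. After 5 min preincubation, SucLLVY-MCA (50 or 100 μM final) was added. AMC fluorescence at 460 nm was read every 2 min for up to 60 min at 37°C. Activity was expressed as nmol AMC/mg CP/s, with ≥3 repeats using different proteasome batches.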

- % of Ch-L activity, SDS-activated proteasome ([1]; 1 mM peptide): 107%
- % of Ch-L activity, SDS-activated proteasome ([1]; 2 mM peptide): 115%
- % of Ch-L activity, SDS-activated proteasome ([1]; 5 mM peptide): 108%
- % of Ch-L activity, SDS-activated proteasome ([1]; 10 mM peptide): 106%
Molecule: CCCC[C@H](NC(=O)CNC(=O)[C@H](CCCCN)NC(=O)[C@@H](NC(=O)[C@H](CCC(=O)O)NC(=O)CNC(=O)[C@H](CCCNC(=N)N)NC(=O)[C@@H]1CCCN1C(=O)[C@H](CCCCN)NC(=O)[C@@H](N)CCCCN)[C@@H](C)O)C(=O)N[C@H](C(=O)N[C@@H](Cc1ccc(O)cc1)C(N)=O)[C@@H](C)CC [KKP] (H-KKPRGETKG[Nle]IY-NH2)

Molecule: N=C(N)NCCC[C@H](NC(=O)CN)C(=O)N[C@@H](CCCCN)C(=O)N[C@@H](CCCCN)C(=O)N[C@@H](CCCNC(=N)N)C(=O)N[C@@H](CCCNC(=N)N)C(=O)N[C@@H](CCC(N)=O)C(=O)N[C@@H](CCCNC(=N)N)C(=O)N[C@@H](CCCNC(=N)N)C(=O)N[C@@H](CCCNC(=N)N)C(=O)N1CCC[C@H]1C(=O)N[C@@H](CO)C(N)=O [Tat1]
- Solubility in buffer [2]: not fully soluble

- Effect on any of the peptidase activities of 20S proteasome (20S proteasome): did not substantially affect
Molecule: IPKIEDGNDFGV

- Effect on any of the peptidase activities of 20S proteasome (20S proteasome): did not substantially affect
Molecule: IPRIEDGNNFGV

- Activation of CP by PA28αβ (fold) ([3]; CP:PA28αβ molar ratio 1:1): approximately 2,5 x
- Activation of CP by PA28αβ (fold) ([3]; CP:PA28αβ molar ratio 1:2): ~5 x
- Activation of CP by PA28αβ (fold) ([3]; CP:PA28αβ molar ratio 1:4): ~8 x
Molecule: PA28αβ: purified human PA28αβ proteasome activator (BioMol Inc.)

Molecule: RKKRRQRRQDPI-NH2 [Tat2]
- Solubility in buffer [2]: not fully soluble
